From PubChem
The list is not random: actives were taken first. Their share in the collection is about 5.3%.
NLRP3 yeast inh: blocks the NALP3 inflammasome reconstituted in yeast. Yeast reconstituted NLRP3/ASC/caspase-1, beta-gal luminescence, 24 h. AID 2825. inhibition, % at 10 µM. 0.39% of 330,000 active;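 active = inhibition of 50% or more; inactive = inhibition below 50%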;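 note: plate controls were induced DMSO wells for no effect and uninduced yeast grown without galactose for full effect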
Beta apoptosis: beta cell apoptosis inhibition; INS-1E cytokine-induced death, ATP luminescence, 48 h; percent of positive-control rescue, neutral wells zero; protection from apoptosis, % (no concentration beside the values); 0.8% of 300,000 active; AID 435005;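 active = Every replicate reaches about 75%, or at least half do and their mean reaches it too, limit read from the data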;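 note: 0% = cytokine-treated negative control wells and 100% = positive control rescue; higher means more ATP so stronger rescue from cytokine killing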
CSC inhib: blocks cancer stem cells. cancer stem cell-like cells viability, luminescence. inhibition, % at 7.5 µM. 1.1% of 300,000 active. AID 2717; in the data active = inhibition above about 75%; tested in HMLE shEcad cells
T cruzi inh: T. cruzi replication inhibition; T. cruzi beta-gal in NIH3T3, luminescence, 90 h; inhibition, % (no concentration beside the values); 1.4% of 300,000 active;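 active = mean inhibition across valid replicates above about 55%, limit read from the data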;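 note: signal also drops with host cell toxicity which is not excluded here; 0% = plate median of DMSO wells and 100% = zero luminescence signal; higher percent means less beta-gal luminescence so fewer parasites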
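Incubation – ≥90 h infection period, 3 h prior cell attachment · System – NIH/3T3 fibroblasts plus reporter T. cruzi · Doses – compound pinned at 50 nL/well, DMSO · Read-out basis – percent inhibition of parasite-derived β-gal signal · Signal – luminescent β-galactosidase signal after 60 min lysis · Also added – 5000 T. cruzi trypomastigotes/well · Medium – Low-serum DMEM with 2% FBS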
Calb FLC: affects C. albicans growth with fluconazole; 0.57% of 300,000 active; growth inhibition, % (no concentration beside the values); C. albicans CaCi-2 + fluconazole, Alamar Blue growth, 48 h;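 active = growth inhibition above about 58% in most replicates, limit read from the data, passing the limit was not always enough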;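 note: all wells also contain fluconazole at 8 µg/ml as a sub-toxic cotreatment; 0% = median of DMSO wells and 100% = median of geldanamycin control wells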
Mdm2-MdmX inh: disrupts the human Mdm2-MdmX interaction | O15151+Q00987 | SaOS-2 split-luciferase Mdm2/MdmX complementation, luminescence | inhibition, % at 8 µM | 3% of 330,000 active;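 active = inhibition of at least 50% at 8 µM in the primary screen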
Mdm2-MdmX conf: human Mdm2/MdmX binding inhibition, confirmed | shares compounds with Mdm2-MdmX inh | luminescent assay | inhibition, % at 8 µM | 55% of 10,000 active | AID 489028; in the data active = inhibition above about 40%
Full FLuc ctr: counter-screen for Mdm2/MdmX inhibitors: full-length luciferase; shares compounds with Mdm2-MdmX inh; SaOS-2 full-length luciferase counterscreen, luminescence; inhibition, % at 8 µM; 77% of 6,200 active; AID 504607;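 active = mean inhibition at 8 µM reaching about 37%, which flags the compound as non-specific, limit read from the data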;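 note: p53-null SaOS-2 cells with luciferase driven by a doxycycline-inducible promoter; compound on cells about two nights before reading with doxycycline added after day one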
Active calls of the source: *; ? = inconclusive; . = not tested or not shown; ! = not active in a repeat.

SMILES	NLRP3 yeast inh	Beta apoptosis	CSC inhib	T cruzi inh	Calb FLC	Mdm2-MdmX inh	Mdm2-MdmX conf	Full FLuc ctr
O=c1oc(C2(O)CCCCC2)cc2ccc(-c3ccc4[nH]ccc4c3)cc12	6	3	.	.	.	81*	61*	41*
CC1(C)C[C@H]2C3=CCC4[C@@]5(C)CC[C@H](O)[C@](C)(CO)C5CC[C@@]4(C)[C@]3(C)CC[C@@]2(C)[C@H](O)[C@@H]1O (some centres undefined)	33	.	.	.	.	87*	57*	60*
CC(=O)NC1=NN(C(C)=O)C(c2ccc(C(C)C)cc2)S1 (centres undefined)	8	-8	.	14	-27	-4	.	.
COCC(=O)O[C@]1(CCN(C)CCCc2nc3ccccc3[nH]2)CCc2cc(F)ccc2[C@@H]1C(C)C	10	31	20	40	18	93*	53*	36*
CC(C)CN1CCN(Cc2ccc(C#CC(C)(C)O)cc2)CC1CCO (centres undefined)	1	0	-4	1	-6	-5	.	.
COc1cc2cc(-c3ccc(OC)c(OC)c3C)nc(N)c2cc1OC	7	-11	63	15	-3	94*	70*	62*
Cc1ccc(C)c(OCC(=O)N/N=C/c2c(C)nn(-c3ccccc3)c2Cl)c1C	7	-2	-5	13	-4	51*	35	.
Cc1ccc(NC(=O)CCN2CCN(C/C=C/c3ccccc3)CC2)cc1	21	-6	2	.	.	16	.	.
Cc1ccc2sc(N(CCCN(C)C)C(=O)c3ccc(S(=O)(=O)N(C)C4CCCCC4)cc3)nc2c1C	15	.	89*	59*	-11	99*	54*	67*
COc1ccccc1CNC(=O)CNCC1CCCO1 (centres undefined)	21	-2	-8	-8	-1	18	.	.
CCOc1ccccc1CNC(=O)c1cc2oc3ccccc3c2n1C	5	8	33	26	-9	84*	87*	26
CCCn1nc(C(=O)NCCN2CCOCC2)c2ccccc2c1=O	12	-3	7	-8	-5	16	.	.
O=C1NC2(CCCCC2)N=C1c1ccc(Br)cc1	16	-2	-17	-5	1	5	.	.
COc1ccc(NC(=O)C(C)NS(=O)(=O)c2ccc(NC(C)=O)cc2)cc1Cl (centres undefined)	19	-3	.	-13	-2	9	.	.
CSc1cccc(NC(=O)CN2C(=O)c3ccccc3S2(=O)=O)c1	0	-2	-3	-13	-2	53*	44*	77*
CCCN(CCC)CC(O)Cn1cc(/C=C/C(=O)c2ccccc2)c2ccccc21 (centres undefined)	.	.	.	41	1	.	.	.
COc1cc(-c2onc3ccc(Br)cc23)cc(OC)c1OC	18	11	-17	-54	29	50*	52*	60*
Nc1c(C(=O)CSc2nc3ccccc3o2)c(=O)[nH]c(=O)n1C1CC1	17	1	.	.	.	80*	19	.
O=c1[nH]c(-c2ccc(F)cc2)nc2c1sc(=S)n2-c1ccccc1	5	38	18	-12	-21	11	.	.
Cc1ccc2[nH]cc(C(=O)CCl)c2c1	6	-81	13	?	47	82*	67*	58*
CNc1ccccc1C(=O)OC(C)C(=O)Nc1ccc(Cl)cn1 (centres undefined)	18	.	1	-6	-2	91*	83*	113*
CC(C)(C)NC(=O)C(=O)NNC(=O)COc1ccccc1	-3	0	-9	-13	3	6	.	.
O=C(c1cnn2c1NC(c1ccco1)CC2C(F)(F)F)N1CCN(c2cccc(Cl)c2)CC1 (centres undefined)	6	13	57	15	10	59*	51*	56*
CCCCNC(=O)c1nnn(-c2ccccc2)c1N	8	-3	-4	7	-6	-13	.	.
COc1ccc(-n2nc(C(=O)NCC(=O)NCCCN3CCOCC3)c3ccccc3c2=O)cc1	14	-1	-34	-8	-1	-12	.	.
SMILES	NLRP3 yeast inh	Beta apoptosis	CSC inhib	T cruzi inh	Calb FLC	Mdm2-MdmX inh	Mdm2-MdmX conf	Full FLuc ctr
CC(C)=C(NC(=O)c1ccccc1Br)C(=O)NCCc1nc2ccccc2[nH]1	7	-4	-4	-11	2	0	.	.
COc1ccc(-n2nc(C(=O)Nc3nc4ccc(OC)cc4s3)c3ccccc3c2=O)c(OC)c1	-6	-15	20	-11	-2	77*	21	.
Cc1cc(Cl)nc(Cl)c1C(=O)NCCc1ccccc1	27	-1	-26	.	.	6	.	.
N/C(=N\OC(=O)c1cccc2ccccc12)c1cccnc1	0	1	-7	20	27	48	.	.
COCCN(Cc1ccccc1)C(=O)c1cc(-c2ccc(OC)c(OC)c2)nc2ccccc12	7	13	-3	4	17	39	.	.
COC(=O)c1ccc(C)c(NS(=O)(=O)c2ccc3c(c2)OCCO3)c1	16	10	51	-70	-15	64*	60*	78*
Cc1ccccc1NC(=O)C(=O)NCCCN1CCCC1=O	18	-1	-8	-7	-1	-17	.	.
Oc1cc(NCc2ccc(F)cc2)cc2cccnc12	13	4	.	.	.	56*	17	.
Cc1cccc(NC(=S)NCCc2ccccn2)c1	2	-3	-2	-24	-8	7	.	.
CS(=O)(=O)c1ccc(C(=O)Nc2ccc(N3CCOCC3)cc2)c(Cl)c1	-11	-12	-4	-3	-5	11	.	.
CCOC(=O)c1cccc2c1-c1ccccc1/C2=N/O	-21	-10	35	-17	24	76*	57*	31
NC(=O)N/N=C/c1c(Sc2nnnn2-c2ccccc2)nc2ccccn2c1=O	-3	-51	25	15	1	62*	50*	23
O=C(Nc1ccccc1-c1nc2ccccc2s1)c1ccc(Br)o1	7	-1	8	0	-16	60*	6	.
CN(C)CCN(C(=O)c1ccc2ccccc2c1)c1nc2c(F)cccc2s1	2	-4	6	28	-21	4	.	.
Cc1nc2ncccn2c1-c1csc(Nc2ccc(O)cc2)n1	1	.	.	-65	-10	72*	68*	66*
Cc1ccc(-c2nc3ccccc3s2)cc1NC(=S)NC(=O)c1cccc2ccccc12	-5	-3	48	14	-4	99*	-6	.
COc1ccc(C(=O)Nc2nc3ccc(OC)cc3s2)cc1	26	8	-3	-9	-1	-25	.	.
C=C(CC1([C@@H](NP(=O)(c2ccccc2)c2ccccc2)[C@H]2C[C@@H]2CCCC)CC1)c1ccccc1	29	38	123*	-12	-14	59*	23	.
CC1CCc2c(sc3ncn(CC(=O)N=Nc4c(O)[nH]c5ccccc45)c(=O)c23)C1 (centres undefined)	8	11	1	9	-2	53*	-4	.
CCOc1ccccc1C(=O)N1CCN(c2cccc(Cl)c2)CC1	19	21	63	-11	-10	74*	63*	93*
COc1cccc(/C=C2/SC(=S)N(CCCC(=O)Nc3ccc(O)cc3)C2=O)c1	17	-11	8	53	-1	100*	85*	3
